MC4R antagonist: human MC4R antagonism in cAMP assay; P32245; MC4R-expressing cells, MTII-stimulated cAMP, LANCE TR-FRET; inhibition, % at 6.5 µM; actives 0.48% (n = 360,000); AID 540295;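 active = inhibition above its plate's cutoff, the mean of tested wells on that plate plus 3 SD, cut at about 29% in these data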
Target sequence (P32245 whole entry, looked up): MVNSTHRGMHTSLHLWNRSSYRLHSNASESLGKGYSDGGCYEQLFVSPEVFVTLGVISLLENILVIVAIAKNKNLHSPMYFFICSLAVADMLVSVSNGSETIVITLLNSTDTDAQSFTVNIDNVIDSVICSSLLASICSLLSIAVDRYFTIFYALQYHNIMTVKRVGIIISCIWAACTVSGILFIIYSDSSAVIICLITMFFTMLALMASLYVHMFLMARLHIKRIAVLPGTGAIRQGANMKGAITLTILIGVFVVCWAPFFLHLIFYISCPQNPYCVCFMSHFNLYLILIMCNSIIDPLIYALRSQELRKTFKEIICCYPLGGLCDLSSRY
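system = U2OS cells with stable human MC4R expression | also added = Melanotan II challenge after compound preincubation | dosing = one concentration, 6.5 µM nominal | incubation = compound 30 min, challenge 1 h, detection 1 h | measured by = TR-FRET with Eu-cAMP and labeled anti-cAMP, 671 nm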
Myeloid diff 2: myeloid differentiation induction; ER-HoxA9 myeloid progenitors, lysozyme-GFP differentiation, flow cytometry; calls only at 10 µM; actives 1% (n = 360,000); AID 624256;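 active = normalized GFP-positive differentiation at or above the plate's own cutoff, the solvent-only control mean plus 3 SD; inconclusive = no clear call, values can overlap the other calls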;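 note: cells exposed to compound for four days before flow analysis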
MC4R barr agon: activates human MC4R beta-arrestin recruitment. P32245. U2OS MC4R beta-arrestin complementation, luminescence; percent of melanotan II response, DMSO zero. activation, % at 8.9 µM. actives 0.98% (n = 360,000);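 active = activation above a per-plate cutoff, the mean activation of sample wells on that plate plus 3 SD, cut at about 8% in these data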
Granule exo inh: blocks lytic granule exocytosis. AID 651702. actives 0.66% (n = 360,000). TALL-104 LAMP-1 surface exposure, flow cytometry; cells stimulated with thapsigargin and PMA. inhibition, % at 10 µM;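 active = inhibition above about 55%, limit read from the data; inconclusive = no clear call, values can overlap the other calls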
EBI2 block: antagonists of human EBI2 receptor | inhibition, % at 5 µM | P32249 | EBI2 beta-arrestin recruitment, luminescence, 7a,25-OHC stimulated | actives 0.81% (n = 360,000); in the data active = inhibition above about 38%;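 note: enzyme fragment complementation signal reports receptor beta-arrestin coupling in cells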
EBI2 conf: confirmation of human EBI2 receptor antagonists; shares compounds with EBI2 block; EBI2 beta-arrestin luminescence, 7a,25-OHC antagonism; inhibition, % at 5 µM; AID 651997; actives 29% (n = 2,400);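 active = inhibition of at least 50%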
EBI2 ag: activates EBI2, counter-screen for EBI2 antagonists | shares compounds with EBI2 block | EBI2-expressing cells, agonist mode, luminescence, 60 min; 0% vehicle, 100% 7α,25-dihydroxycholesterol control | activation, % at 5 µM | 2,400 tested, under 10 active | AID 652000;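 active = activation of at least 50%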
bGal counter: counter-screen for EBI2 antagonists: E. coli beta-galactosidase inhibition; shares compounds with EBI2 block; purified beta-galactosidase, luminescent Galacton Star, 15 min; inhibition, % at 5 µM; actives 1% (n = 2,400); AID 652176;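 active = replicate-average signal at least 3 plate SD below neutral wells, shown as high inhibition, flagging enzyme-inhibiting false positives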;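 note: higher means stronger loss of beta-gal luminescence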
Numbers stand for hits; – = inactive; ? = inconclusive; · = no result shown. The list is not random: actives were taken first. Their share in the collection is about 3.7%.

SMILES	MC4R antagonist	Myeloid diff 2	MC4R barr agon	Granule exo inh	EBI2 block	EBI2 conf	EBI2 ag	bGal counter
Cc1ccccc1C(=O)NCC(=O)NC1CC1	–	–	–	–	–	·	·	·
COc1ccc(C(=O)N2CCC(C(=O)c3c(C)cc(C)cc3C)CC2)cc1	–	–	–	–	71.7	–	–	–
O=C(/C=C/c1ccccc1)N1CCN(S(=O)(=O)c2ccc(F)cc2)CC1	–	–	–	–	78.7	68.3	–	–
Cc1cc(Cl)ccc1OCCCC(=O)N1CCN(S(=O)(=O)c2ccccc2)CC1	–	–	–	–	63	–	–	–
CCC(=O)N(Cc1cc(=O)[nH]c2ccccc12)c1ccc(C)cc1C	–	–	–	–	–	·	·	·
C=C1C(=O)N(C)CCC1C(CC)C(=O)OC (stereo not given)	–	–	–	–	–	·	·	·
O=C1NC[C@H](CCCCN2CCN(CCc3ccc(O)cc3)C(=O)C2=O)N(CCc2ccc(O)cc2)C1=O	·	–	·	–	–	·	·	·
CC(=O)Nc1cc(-c2cccc(F)c2)cn2c(-c3ccc(S(C)(=O)=O)cc3)cnc12	–	–	–	–	–	·	·	·
COc1ccc2cc(C(c3nnnn3C3CCCCC3)N3CCCCCC3)c3nnnn3c2c1 (stereo not given)	–	–	–	–	54	–	–	–
CC(=O)c1cccc(NC(=O)CN(C)S(=O)(=O)c2ccc3c(c2)CC(C)N3C(C)=O)c1 (stereo not given)	–	–	–	–	–	·	·	·
Brc1ccc(-c2nnc3sc(CN4CCN(c5ccccc5)CC4)cn23)cc1	–	–	–	–	75	–	–	–
Cc1cc(C)c2cc(C(=O)N3CCC(N4CCCCC4)CC3)[nH]c2c1	–	–	–	–	46.0	–	–	–
Cc1ccc2c(CC(=O)N3CCN(S(=O)(=O)c4ccc5c(c4)OCCO5)CC3)coc2c1	–	–	–	–	50	–	–	–
CCN(CC)CC(O)c1ccc2ccc3ccc(O)cc3c2c1 (stereo not given)	–	–	–	–	–	·	·	·
COCCOC(=O)c1[nH]c2c(c1C)C(=O)CC(c1cc(OC)c(OC)c(OC)c1)C2 (stereo not given)	–	–	–	–	–	·	·	·
COc1ccc(CCN2CC(C(=O)N3CCC(OC)CC3)CCC2=O)cc1 (stereo not given)	–	–	–	–	–	·	·	·
C=CCn1c(=O)c2ccc(C(=O)NCc3ccccc3)cc2n(Cc2cccc(Cl)c2)c1=O	–	–	9.5	–	54.9	–	–	–
COc1ccc(OC)c(C(=O)c2ccc(C(=O)Nc3ccc4ccccc4c3)cc2)c1	–	–	–	–	88	55	–	–
Cc1cccc(C)c1-n1nnnc1C(C1CC1)N1CCN(C/C=C/c2ccccc2)CC1 (stereo not given)	·	–	·	–	44.2	–	–	–
CCOC(=O)[C@]12CCCC=C1N(Cc1ccco1)C(=O)[C@H](CC(=O)NCc1ccccc1)C2	·	–	·	–	–	·	·	·
COc1ccccc1C(=O)COC(=O)c1ccc(-n2cnnn2)cc1	–	–	–	–	–	·	·	·
O=C(COc1ccccc1)N1CCN(c2nnc(-c3ccccc3)c3ccccc23)CC1	–	–	–	–	71	–	–	–
CCN(CC)C(=O)CSc1nc2c(sc(=S)n2-c2ccccc2)c(=O)n1Cc1ccco1	–	–	–	–	57	–	–	–
O=C(CCC1CCCC1)NNC(=O)COc1ccc(Br)cc1	–	–	–	–	79	–	–	–
COc1ccc(C(=O)/C=C/c2ccc(F)cc2)c(OC(=O)c2ccc([N+](=O)[O-])cc2)c1	–	–	–	–	54	–	–	–
SMILES	MC4R antagonist	Myeloid diff 2	MC4R barr agon	Granule exo inh	EBI2 block	EBI2 conf	EBI2 ag	bGal counter
CCc1cccc2c(C(=O)C(F)(F)F)cn(CC(=O)N3CCOCC3)c12	–	–	–	–	–	·	·	·
O=C(O)C1CC=CCC1C(=O)NCc1ccc(Cl)c(Cl)c1 (stereo not given)	–	–	–	–	–	·	·	·
COc1ccc(NC(=O)c2oc3ccccc3c2NC(=O)C2CC2)c(OC)c1	–	–	–	–	–	·	·	·
CCC1Nc2ncnc(N3CCN(c4ccccn4)CC3)c2N(Cc2ccc(Cl)cc2)C1=O (stereo not given)	–	–	–	–	79.8	78.5	–	75.5
COc1ccc2c(COC(=O)c3ccc(C)c(S(=O)(=O)N4CCOCC4)c3)cc(=O)oc2c1	–	–	–	–	–	·	·	·
COc1cc(/C=C/C(=O)c2ccc(Cl)s2)cc(OC)c1O	–	–	–	–	45	–	–	–
O=C1[C@@H]2Cc3c([nH]c4ccccc34)C(c3ccccc3)N2C(=O)CN1C1CCN(Cc2ccccc2)CC1 (stereo not given in full)	–	–	–	–	–	·	·	·
O=C(Nc1ccc2c(c1)OCCO2)C1c2ccccc2OCC(=O)N1Cc1ccco1 (stereo not given)	·	–	·	–	–	·	·	·
O=C(Nc1cccc(F)c1)N1CCC(c2ccccc2)CC1	–	–	–	–	67	–	–	–
COC(=O)NCC(c1ccco1)N1CCN(c2ccc(F)cc2)CC1 (stereo not given)	–	–	–	–	–	·	·	·
COc1ccc(-c2nc(N)ncc2-c2ccc(OC)c(OC)c2)c(O)c1	–	–	–	–	57.3	–	–	–
C(=C\c1ccccc1)/CN1CCN(C(c2cccs2)c2nnnn2-c2ccc3c(c2)OCCO3)CC1 (stereo not given)	·	–	·	–	72	–	–	–
Clc1ccc(SCCOCCN2CCCCCC2)cc1	–	–	–	–	–	·	·	·
Nc1ccc(C(=O)N2CCN(S(=O)(=O)/C=C/c3ccccc3)CC2)cc1[N+](=O)[O-]	–	–	–	–	–	·	·	·
O=S(=O)(c1ccc(NC(=S)NN=C(Cc2ccccc2)Cc2ccccc2)cc1)N1CCOCC1	–	–	–	–	46	–	–	–
O=C(COc1ccc(Cl)cc1)N1CCN(S(=O)(=O)c2cc(F)ccc2F)CC1	–	–	–	–	87	68	–	–
O=C(c1ccc2ccccc2c1)N1CCN(c2ccccn2)CC1	–	–	–	–	56.5	–	–	–
Cc1cc2nc(-c3ccc(SCC(=O)Nc4nccs4)nc3)[nH]c2cc1C	–	–	–	–	55	–	–	–
CCOC(=O)c1c(NC(=O)CS(=O)(=O)c2cn(CC)c3ccccc23)sc2c1CCCCC2	–	–	–	–	57	–	–	–
CCc1nc2ccc(C(=O)Nc3ccc(C(=O)N(C)C)cc3)cn2c1N(C)CCCc1ccccc1	–	–	–	–	–	·	·	·
